According to publication PMC6605687 (The Journal of General Physiology, 2019):
Positions count from the first letter of the chain named. Read-outs that look alike come from different tables or passages of the source.

Assays:
Type in all cases: cell-based
[1] = target: T1, rP2X2 Lys69Arg (Rattus norvegicus, UniProt P49653, K69R); test: Two-electrode voltage clamp, oocytes expressing rP2X2 Lys69Arg
T1 sequence (P49653 1-472 K69R): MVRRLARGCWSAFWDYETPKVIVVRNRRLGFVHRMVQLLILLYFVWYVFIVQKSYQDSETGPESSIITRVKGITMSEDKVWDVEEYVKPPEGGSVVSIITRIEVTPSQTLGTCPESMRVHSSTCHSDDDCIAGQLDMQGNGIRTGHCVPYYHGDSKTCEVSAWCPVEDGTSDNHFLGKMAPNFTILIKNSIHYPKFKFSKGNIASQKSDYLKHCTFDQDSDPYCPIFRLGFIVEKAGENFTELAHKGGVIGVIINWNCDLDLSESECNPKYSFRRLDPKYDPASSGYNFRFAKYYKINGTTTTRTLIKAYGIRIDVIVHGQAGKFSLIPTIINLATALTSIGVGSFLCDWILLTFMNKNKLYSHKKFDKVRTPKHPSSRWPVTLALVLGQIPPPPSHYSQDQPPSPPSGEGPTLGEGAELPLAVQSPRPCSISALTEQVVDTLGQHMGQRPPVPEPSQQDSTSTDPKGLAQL

[2] = target: T2, rP2X2 Lys71Arg (Rattus norvegicus, UniProt P49653, K71R); test: Two-electrode voltage clamp, oocytes expressing rP2X2 Lys71Arg
T2 sequence (P49653 1-472 K71R): T1 sequence (P49653 1-472 K69R) with R69K, K71R
Summary of the method: (§1)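 Mutations were made by site-directed mutagenesis. Xenopus oocytes were injected with rP2X2 mRNA and incubated in L-15 at 18°C. Two-electrode voltage clamp was done 1–2 days later at −40 mV under ND96 perfusion (pH 7.4). ATP concentration-response currents were normalised and fitted to a one-component Hill equation for EC50 and Hill coefficient. Results are mean ± SEM, tested by one-way ANOVA with Dunnett's test against WT.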

[3] = target: T3, rP2X2 Lys188Gln (Rattus norvegicus, UniProt P49653, K188Q); test: Two-electrode voltage clamp, oocytes expressing rP2X2 Lys188Gln
T3 sequence (P49653 1-472 K188Q): T1 sequence (P49653 1-472 K69R) with R69K, K188Q
Summary of the method: as §1

[4] = target: T4, rP2X2 Thr184Ser (Rattus norvegicus, UniProt P49653, T184S); test: Two-electrode voltage clamp, oocytes expressing rP2X2 Thr184Ser
T4 sequence (P49653 1-472 T184S): T1 sequence (P49653 1-472 K69R) with R69K, T184S
Summary of the method: as §1

[5] = target: T5, rP2X2-3T receptors (Rattus norvegicus, UniProt P49653, C348T/C430T/C9T); test: Single channel outside-out patch-clamp recordings, HEK-293 cells; settings: agonist 1 µM, mean ± SEM
T5 sequence (P49653 1-472 C9T/C348T/C430T): T1 sequence (P49653 1-472 K69R) with C9T, R69K, C348T, C430T
Summary of the method: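 HEK-293 cells were co-transfected by calcium phosphate with rP2X2-3T DNA plus GFP DNA to mark transfected cells, then recorded within 24 h. Outside-out patches were held at −120 mV. Pipette contained 147 NaF, 10 EGTA and 10 HEPES (mM, pH 7.3). Agonist at 1, 10 or 100 µM in extracellular saline (pH 7.3) was applied by fast perfusion for 10 s per 12-s sweep, at 1-min intervals. Amplitudes came from Gaussian fits to all-points histograms, with 2–5 sweeps averaged per patch.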

Nc1ncnc2c1ncn2[C@@H]1O[C@H](COP(=O)(O)OP(=O)(O)OP(=O)(O)O)[C@@H](O)[C@H]1O [ATP, Adenosine 5′-triphosphate]
EC50 [1]: > 5 mM | EC50 ([1]; mean ± SEM): 6 mM | EC50 [2]: 0.37 ± 0.04 mM | EC50 [3]: 8.7 mM | EC50 [4]: 0.026 ± 0.003 mM | Sensitivity to agonist (in words) ([4]; Thr184Ser compared with WT): WT-like sensitivity | SDopen (SD of the open state amplitude) [5]: 1.02 ± 0.1
